For the test, the target named is Neuraminidase (Influenza A virus, UniProt B4URF0). Put plainly: Inhibition of influenza A virus neuraminidase assessed as cleavage of MUNANA substrate by fluorescence assay. A digest of the protocol:
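Screening-kit NA enzyme, not from an avian H5N1 strain, incubated with buffer, substrate and inhibitor at 37 °C. Reaction stopped with stop solution. IC50 taken from percent inhibition plotted against inhibitor concentration; each point in duplicate.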
The term IC50 denotes the point on the concentration scale where inhibition reaches its midpoint. Consider `O=C(O)c1ccccc1C1N[C@H](C(=O)O)CS1` (mixture of isomers), for which the concentration for half-maximal inhibition (IC50) worked out at 18.1 µM. For the compound `O=C(O)[C@@H]1CSC(c2ccco2)N1C(=O)CCl` (mixture of isomers), the IC50 is 12.9 µM. As for `O=C(O)[C@@H]1CSC(c2ccccc2O)N1` (mixture of isomers), the IC50 amounted to 20.2 µM. For the compound `COc1cccc(C2N[C@H](C(=O)O)CS2)c1O` (mixture of isomers), the IC50 stood at 12.3 µM. For `O=C(O)[C@@H]1CSC(c2ccccc2O)N1C(=O)Cc1ccccc1` (mixture of isomers), the IC50 is 0.65 µM. Under `COc1cccc(C2SC[C@@H](C(=O)O)N2C(=O)CN)c1O` (mixture of isomers) stands 0.14 µM. Consider `O=C(O)[C@@H]1CSC(c2ccco2)N1C(=O)Cc1ccccc1` (mixture of isomers), for which the IC50 came to 2.89 µM.

As to `NCC(=O)N1C(c2ccccc2C(=O)O)SC[C@H]1C(=O)O` (mixture of isomers), the IC50 amounted to 0.28 µM.

As for `N#Cc1ccc(C2SC[C@@H](C(=O)O)N2C(=O)Cc2ccccc2)cc1` (mixture of isomers), the IC50 is 2.47 µM. In the case of `O=C(O)[C@@H]1CSC(c2ccccc2)N1C(=O)CCl` (mixture of isomers) it was 7.53 µM. On to `COc1cccc(C2SC[C@@H](C(=O)O)N2C(=O)CCl)c1O` (mixture of isomers), for which the IC50 was determined as 7.92 µM. Consider `N#Cc1ccc(C2N[C@H](C(=O)O)CS2)cc1` (mixture of isomers), for which the IC50 was found to be 23.4 µM. As to `O=C(O)c1ccccc1C1SC[C@@H](C(=O)O)N1C(=O)Cc1ccccc1` (mixture of isomers), the half-inhibitory concentration (IC50) is 1.92 µM.

As to `COc1cccc(C2SC[C@@H](C(=O)O)N2C(=O)Cc2ccccc2)c1O` (mixture of isomers), the IC50 turned out to be 1.62 µM. As to `O=C(O)[C@@H]1CSC(c2ccccc2)N1C(=O)Cc1ccccc1` (mixture of isomers), the IC50 is 1.21 µM. Turning to `N#Cc1ccc(C2SC[C@@H](C(=O)O)N2C(=O)CN)cc1` (mixture of isomers), the IC50 is 0.81 µM.

In the case of `N#Cc1ccc(C2SC[C@@H](C(=O)O)N2C(=O)CCl)cc1` (mixture of isomers), the IC50 amounted to 8.64 µM. For the compound `NCC(=O)N1C(c2ccccc2[N+](=O)[O-])SC[C@H]1C(=O)O` (mixture of isomers), the IC50 worked out at 1.02 µM. Consider `NCC(=O)N1C(c2ccccc2O)SC[C@H]1C(=O)O` (mixture of isomers), for which the IC50 was 0.21 µM. As for `NCC(=O)N1C(c2ccccc2)SC[C@H]1C(=O)O` (mixture of isomers), the IC50 was determined as 0.53 µM. Take `O=C(O)[C@@H]1CSC(c2ccccc2)N1` (mixture of isomers): the IC50 is 21.3 µM. For the compound `O=C(O)[C@@H]1CSC(c2ccccc2O)N1C(=O)CCl` (mixture of isomers), the 50% inhibitory concentration (IC50) worked out at 5.84 µM. In the case of `NCC(=O)N1C(c2ccco2)SC[C@H]1C(=O)O` (mixture of isomers) it was 0.98 µM; in that of `O=C(O)[C@@H]1CSC(c2ccccc2[N+](=O)[O-])N1` (mixture of isomers), 22.5 µM; in that of `O=C(O)c1ccccc1C1SC[C@@H](C(=O)O)N1C(=O)CCl` (mixture of isomers), 10.7 µM.

As to `O=C(O)[C@@H]1CSC(c2ccccc2[N+](=O)[O-])N1C(=O)CCl` (mixture of isomers), the IC50 turned out to be 7.65 µM. For the compound `O=C(O)[C@@H]1CSC(c2ccco2)N1` (mixture of isomers), the IC50 came out at 43.1 µM. Consider `O=C(O)[C@@H]1CSC(c2ccccc2[N+](=O)[O-])N1C(=O)Cc1ccccc1` (mixture of isomers), for which the half-inhibitory concentration (IC50) is 1.87 µM.

Source of the values: ChEMBL document CHEMBL1765019, “Design, synthesis and biological activity of thiazolidine-4-carboxylic acid derivatives as novel influenza neuraminidase inhibitors” (Bioorg Med Chem, 2011).
